Laboratory results as given in ChEMBL document CHEMBL2177015, “Bicyclization and tethering to albumin yields long-acting peptide antagonists” (J Med Chem, 2012).
Starred links: 1 amine or outer side, 2 acyl side, 3 side chain; linkers in the order of their positions; H or OH if unused. Positions of bridges follow the written chain, without caps; N, C: chain ends. Residues, ends and D or L forms follow the SMILES beside them. TBMB = c1c(C[*:1])cc(C[*:3])cc1C[*:2]; mXylylene = c1cc(C[*:1])cc(C[*:2])c1; pXylylene = c1cc(C[*:2])ccc1C[*:1]

Columns and labels:
[1] = target: Albumin (Homo sapiens, UniProt P02768); assay: Binding affinity to human serum albumin by fluorescence polarization assay; type: ADME
In short: (§1)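 Proteins serially diluted 3/2-fold in phosphate buffer (10 mM Na2HPO4, pH 7.4, 150 mM NaCl) and mixed 1:1 with fluorescein-labelled peptide. Incubated 30 min at room temperature, then fluorescence polarization read (excitation 480 nm, emission 535 nm). KD from nonlinear regression of anisotropy against total protein concentration using a quadratic binding equation. Done at 25 °C.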

[2] = target: Albumin (Mus musculus, UniProt P07724); assay: Binding affinity to mouse serum albumin by fluorescence polarization assay; type: ADME; in short: as §1
[3] = Terminal half life in mouse; type: ADME, organism-based; details: in vivo
In short: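 Female BALB/c mice aged 7–9 weeks, given 200 μL of 50 μM in PBS intravenously; 2–3 mice per time point. EDTA plasma sampled up to 320 min or up to 48 h. Conjugate measured by reversed-phase UFLC with fluorescence detection (ex 490, em 525 nm) and by uPA-capture ELISA with antifluorescein detection. Data fitted to a two-compartment model; t1/2 β taken.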

[4] = Terminal half life in rabbit; type: ADME, organism-based, Oryctolagus cuniculus; details: in vivo
[5] = test system: Plasma; assay: Drug degradation in mouse plasma at 50 uM after 24 hrs by RP-HPLC analysis; type: ADME, cell-free
In short: (§2)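 Peptide spiked from 1 mM water stock into mouse plasma (final 50 μM) and incubated at 37 °C. Samples taken at 0, 24 and 48 h, mixed 1:1 with water containing 0.1% TFA and stored at −20 °C. Analysed by RP-HPLC on a C8 column with 220 nm absorbance; peaks identified by ESI-MS.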

[6] = test system: Plasma; assay: (§3) Drug degradation in mouse plasma at 50 uM after 24 to 48 hrs by RP-HPLC analysis; type: ADME, cell-free; details: 50 µM; in short: as §2
[7] = target: T1, Urokinase-type plasminogen activator (Homo sapiens, UniProt P00749); assay: Inhibition of human uPA using H-Glu-Gly-Arg-pNA as substrate after 1 hr in presence of casein and human serum albumin
In short: (§4)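 Human urinary low-molecular-weight uPA (1.5 nM) with 2-fold inhibitor dilutions (8 μM to 1.95 nM) at 25 °C. Additive: 0.1% casein (±1.5 μM hSA or mSA), 0.1% ovA or 0.1% bSA. Substrate 50 μM H-Glu-Gly-Arg-pNA; A405 initial rates over 1 h. Ki from Kiapp corrected for substrate; means of ≥3.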

[8] = target: T1, Urokinase-type plasminogen activator; assay: Inhibition of human uPA using H-Glu-Gly-Arg-pNA as substrate after 1 hr in presence of bovine serum albumin; in short: as §4
[9] = target: T1, Urokinase-type plasminogen activator; assay: Inhibition of human uPA; in short: as §4
[10] = target: T1, Urokinase-type plasminogen activator; assay: Inhibition of human uPA using H-Glu-Gly-Arg-pNA as substrate after 1 hr in presence of ovalbumin; in short: as §4
[11] = target: T1, Urokinase-type plasminogen activator; assay: Inhibition of human uPA using H-Glu-Gly-Arg-pNA as substrate after 1 hr in presence of casein and mouse serum albumin; in short: as §4
[12] = target: T1, Urokinase-type plasminogen activator; assay: Inhibition of human uPA using H-Glu-Gly-Arg-pNA as substrate after 1 hr in presence of casein; in short: as §4
[13] = as §3; type: ADME, cell-free; details: read-out: Drug degradation; in short: as §2

Albumin (Homo sapiens, UniProt P02768), sequence (P02768 whole entry): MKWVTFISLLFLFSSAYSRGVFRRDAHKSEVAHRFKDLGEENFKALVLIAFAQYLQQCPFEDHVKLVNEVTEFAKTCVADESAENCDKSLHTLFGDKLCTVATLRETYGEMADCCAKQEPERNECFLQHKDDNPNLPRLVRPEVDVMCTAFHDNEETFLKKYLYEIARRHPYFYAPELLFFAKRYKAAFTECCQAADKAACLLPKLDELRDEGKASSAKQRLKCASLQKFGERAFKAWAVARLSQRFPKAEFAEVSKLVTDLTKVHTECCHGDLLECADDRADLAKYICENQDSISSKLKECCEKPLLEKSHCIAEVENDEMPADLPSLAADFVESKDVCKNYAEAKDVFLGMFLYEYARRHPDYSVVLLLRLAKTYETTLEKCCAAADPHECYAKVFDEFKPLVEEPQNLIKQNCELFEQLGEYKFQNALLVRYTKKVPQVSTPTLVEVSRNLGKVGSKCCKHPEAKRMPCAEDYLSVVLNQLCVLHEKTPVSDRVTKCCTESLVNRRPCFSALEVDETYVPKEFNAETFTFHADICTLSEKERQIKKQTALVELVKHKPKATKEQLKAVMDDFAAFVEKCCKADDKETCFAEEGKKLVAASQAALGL
Albumin (Mus musculus, UniProt P07724), sequence (P07724 whole entry): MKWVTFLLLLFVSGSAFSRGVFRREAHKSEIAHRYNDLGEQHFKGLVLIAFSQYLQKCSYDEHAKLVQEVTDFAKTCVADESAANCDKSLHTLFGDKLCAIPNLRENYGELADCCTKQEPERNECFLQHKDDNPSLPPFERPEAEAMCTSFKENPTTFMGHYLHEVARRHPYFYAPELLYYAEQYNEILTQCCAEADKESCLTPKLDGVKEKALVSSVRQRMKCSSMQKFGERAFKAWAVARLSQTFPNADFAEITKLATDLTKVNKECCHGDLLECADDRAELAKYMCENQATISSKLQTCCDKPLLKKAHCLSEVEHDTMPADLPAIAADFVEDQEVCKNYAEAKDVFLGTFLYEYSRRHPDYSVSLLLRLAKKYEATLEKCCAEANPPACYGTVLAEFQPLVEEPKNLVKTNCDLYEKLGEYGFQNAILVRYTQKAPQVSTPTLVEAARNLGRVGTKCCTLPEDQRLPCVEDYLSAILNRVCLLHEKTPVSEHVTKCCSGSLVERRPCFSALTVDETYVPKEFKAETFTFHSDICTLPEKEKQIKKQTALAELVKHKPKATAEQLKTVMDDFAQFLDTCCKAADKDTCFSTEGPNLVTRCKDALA

Question: With `CC[C@H](C)[C@H](NC(=O)[C@H](CC(C)C)NC(=O)[C@H](CCCNC(=N)N)N[C@@H](CCCCN)C(=O)NCCCCN=[N+]=[N-])C(=O)N[C@@H](CCC(=O)O)C(=O)N[C@@H](CC(=O)O)C(=O)N[C@H](C(=O)N[C@H]1CSSC[C@@H](C(=O)N[C@@H](CC(C)C)C(=O)N[C@@H](Cc2c[nH]c3ccccc23)C(=O)N[C@@H](CCC(=O)O)C(=O)N[C@@H](CC(=O)O)C(=O)N[C@@H](CC(=O)O)C(=O)O)NC(=O)CNC(=O)[C@H](Cc2c[nH]c3ccccc23)NC(=O)[C@H](CCCNC(=N)N)NC(=O)[C@@H]2CCCN2C(=O)[C@H](CC(C)C)NC1=O)[C@@H](C)CC` as the molecule, how does the Kd [1] read?
Answer: 321 nM

Question: What about the Kd [2] of the same molecule?
Answer: 24 nM

Question: Which half-life [3] does the source give for `CC[C@H](C)[C@H](NC(=O)[C@H](CC(=O)O)NC(=O)[C@H](CCC(=O)O)NC(=O)[C@H](CCSC)NC(=O)[C@H](CC(C)C)NC(=O)[C@H](CCCNC(=N)N)NC(=O)[C@@H](N)CCC(N)=O)C(=O)N[C@@H](CS)C(=O)N[C@@H](CC(C)C)C(=O)N1CCC[C@H]1C(=O)N[C@@H](CCCNC(=N)N)C(=O)N[C@@H](Cc1c[nH]c2ccccc12)C(=O)NCC(=O)N[C@@H](CS)C(=O)N[C@@H](CC(C)C)C(=O)N[C@@H](Cc1c[nH]c2ccccc12)C(=O)N[C@@H](CCC(=O)O)C(=O)N[C@@H](CC(=O)O)C(=O)N[C@@H](CC(=O)O)C(=O)N[C@@H](Cc1ccccc1)C(N)=O` here?
Answer: 19.7 h

Question: And the half-life [4]?
Answer: 68.5 h

Question: For `CC(C)[C@@H]1NC(=O)[C@H](CCC(=O)O)NC(=O)[C@H](Cc2ccc(O)cc2)NC(=O)[C@H](CCCNC(=N)N)NC(=O)[C@H](CO)NC(=O)[C@@H](NC(=O)[C@H](C)N)CSCc2cccc(c2)CSC[C@@H](C(N)=O)NC(=O)[C@H](CC(=O)O)NC1=O` (H-ACSRYEVDC-NH2; linker 2-9 via mXylylene), which Stability [5] is on record?
Answer: Unstable

Question: Which results are given for `CC(C)[C@@H]1NC(=O)[C@H](CCC(=O)O)NC(=O)[C@H](Cc2ccc(O)cc2)NC(=O)[C@H](CCCN=C(N)N)NC(=O)[C@H](CO)NC(=O)[C@@H](NC(=O)[C@H](C)N)CSCc2cc3cc(c2)CSC[C@H](NC(=O)[C@H](CC(=O)O)NC1=O)C(=O)N[C@@H](CCCN=C(N)N)C(=O)NCC(=O)N[C@@H](CCCN=C(N)N)C(=O)NCC(=O)N[C@@H](CO)C(=O)N[C@@H](C)C(=O)N[C@H](C(=O)NCC(N)=O)CSC3` (H-ACSRYEVDCRGRGSACG-NH2; linker 2-9-16 via TBMB)?
Answer: Stability [6]: Unstable; Ki [7]: 60 nM; Ki [8]: 53 nM; Ki [9]: 53 nM; Ki [10]: 56 nM; Ki [11]: 54 nM; Ki [12]: 52 nM

Question: Which metabolised at 50 µM [13] does the source give for `CC(C)[C@@H]1NC(=O)[C@H](CCC(=O)O)NC(=O)[C@H](Cc2ccc(O)cc2)NC(=O)[C@H](CCCNC(=N)N)NC(=O)[C@H](CO)NC(=O)[C@@H](NC(=O)[C@H](C)N)CSCc2ccc(cc2)CSC[C@@H](C(=O)NCC(N)=O)NC(=O)[C@H](C)NC(=O)[C@H](CO)NC(=O)CNC(=O)[C@H](CCCNC(=N)N)NC(=O)CNC(=O)[C@H](CCCNC(=N)N)NC(=O)[C@H](CO)NC(=O)[C@H](CC(=O)O)NC1=O` (H-ACSRYEVDSRGRGSACG-NH2; linker 2-16 via pXylylene) here?
Answer: 60%

Question: Which Stability [6] does the source give for `CC(C)[C@H](NC(=O)[C@H](CCC(=O)O)NC(=O)[C@H](Cc1ccc(O)cc1)NC(=O)[C@H](CCCNC(=N)N)NC(=O)[C@H](CO)NC(=O)[C@H](CO)NC(=O)[C@H](C)N)C(=O)N[C@@H](CC(=O)O)C(=O)N[C@@H](CO)C(=O)N[C@@H](CCCNC(=N)N)C(=O)NCC(=O)N[C@@H](CCCNC(=N)N)C(=O)NCC(=O)N[C@@H](CO)C(=O)N[C@@H](C)C(=O)N[C@@H](CO)C(=O)NCC(N)=O` (H-ASSRYEVDSRGRGSASG-NH2) here?
Answer: Unstable

Question: Which Stability [5] does the source give for `C[C@@H]1NC(=O)[C@H](CO)NC(=O)CNC(=O)[C@H](CCCNC(=N)N)NC(=O)CNC(=O)[C@H](CCCNC(=N)N)NC(=O)[C@@H](N)CSCc2cccc(c2)CSC[C@@H](C(=O)NCC(N)=O)NC1=O` (H-CRGRGSACG-NH2; linker 1-8 via mXylylene) here?
Answer: Unstable
